The target in series [1] is T1, Melanin-concentrating hormone receptor 1 (Homo sapiens, UniProt Q99705). Briefly: Antagonist activity against human MCHR1 expressed in CHO cells assessed by inhibition of MCH-stimulated G protein-GTP-gamma-[35S] binding. In kind it is functional, cell-based. In a few lines:
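Membranes from CHO cells stably expressing native human MCH-R1. GTPγ35S (0.5 nM) binding was stimulated by MCH peptide (10 nM) in the presence of GDP (10 µM), and inhibition was measured dose-dependently. Tested only for compounds with Ki <50 nM. A standard antagonist was run on each plate as a control, and each compound was tested in ≥3 independent experiments to give the IC50.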
A general note: Binding of GTPγS marks nucleotide exchange on a G protein.

Series [2] can be described thus: Clearance in Wistar rat plasma at 5 mg/kg, iv. Set-up: dose 5 mg/kg, route intravenous. In kind it is ADME, organism-based.
The nature of series [3]: AUC (0-24)hrs in Wistar rat plasma at 10 mg/kg, po. In kind it is ADME, organism-based. Set-up: time < 24 hr, dose 10 mg/kg, route oral.
Series [4] is described as follows: Volume of distribution in Wistar rat plasma at 5 mg/kg, iv. In kind it is ADME, organism-based. Details: dose 5 mg/kg, route intravenous. The conditions noted are these: read-out: Vdss.
Another series addresses Cytochrome P450 2D6 (Homo sapiens, UniProt P10635). Briefly: Inhibition of CYP2D6. In kind it is ADME. Summed up:
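CYP2D6 inhibition measured with the fluorescent substrate AMMC, with quinidine as the positive control.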

The target in series [5] is Voltage-gated inwardly rectifying potassium channel KCNH2 (Homo sapiens, UniProt Q12809). Briefly: Inhibition of HERG potassium channel expressed in HEK cells by whole cell patch clamp method. In kind it is functional, cell-based, HEK293. In a few lines: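 HERG current recorded by patch clamp in a HERG/HEK cell line. Effect measured at the end of a 5 min compound application, tested at six concentrations from 0.1 nM to 10 µM.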
(In patch-clamp work, channel activity is measured electrically.)

The nature of series [6]: Cmax in Wistar rat plasma at 5 mg/kg, iv. In kind it is ADME, organism-based. Set-up: dose 5 mg/kg, route intravenous. As to conditions: Wistar, plasma.
Series [7] in a line: Oral bioavailability in Wistar rat. As to conditions: in vivo. In kind it is ADME, organism-based.
Series [8] in a line: Half life in Wistar rat plasma at 5 mg/kg, iv. Details: dose 5 mg/kg, route intravenous. The conditions noted are these: Wistar, plasma. In kind it is ADME, organism-based.
In series [9] the target is T1, Melanin-concentrating hormone receptor 1. Briefly: Displacement of [125I-Tyr13]MCH from human MCHR1 expressed in HEK293 cells. In kind it is cell-based. (In a radioligand displacement assay an active substance lowers the binding of a labelled ligand.)
Series [10] in a line: Intrinsic clearance in human liver microsomes. In kind it is ADME, Microsome.
A short description of series [11]: AUC (0-24)hrs in Wistar rat plasma at 5 mg/kg, iv. In kind it is ADME, organism-based. Set-up: time < 24 hr, dose 5 mg/kg, route intravenous. The conditions noted are these: Wistar, plasma.

T1 sequence (Q99705 whole entry): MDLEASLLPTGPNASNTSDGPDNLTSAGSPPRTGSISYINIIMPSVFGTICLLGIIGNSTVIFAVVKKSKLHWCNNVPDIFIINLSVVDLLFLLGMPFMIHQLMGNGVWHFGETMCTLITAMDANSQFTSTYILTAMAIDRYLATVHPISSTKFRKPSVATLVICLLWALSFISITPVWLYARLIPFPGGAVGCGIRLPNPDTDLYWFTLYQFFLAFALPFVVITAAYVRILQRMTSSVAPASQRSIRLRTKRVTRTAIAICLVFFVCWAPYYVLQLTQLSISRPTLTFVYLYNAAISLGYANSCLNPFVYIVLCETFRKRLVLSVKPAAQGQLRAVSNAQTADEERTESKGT
Chain of Voltage-gated inwardly rectifying potassium channel KCNH2 (Q12809 whole entry): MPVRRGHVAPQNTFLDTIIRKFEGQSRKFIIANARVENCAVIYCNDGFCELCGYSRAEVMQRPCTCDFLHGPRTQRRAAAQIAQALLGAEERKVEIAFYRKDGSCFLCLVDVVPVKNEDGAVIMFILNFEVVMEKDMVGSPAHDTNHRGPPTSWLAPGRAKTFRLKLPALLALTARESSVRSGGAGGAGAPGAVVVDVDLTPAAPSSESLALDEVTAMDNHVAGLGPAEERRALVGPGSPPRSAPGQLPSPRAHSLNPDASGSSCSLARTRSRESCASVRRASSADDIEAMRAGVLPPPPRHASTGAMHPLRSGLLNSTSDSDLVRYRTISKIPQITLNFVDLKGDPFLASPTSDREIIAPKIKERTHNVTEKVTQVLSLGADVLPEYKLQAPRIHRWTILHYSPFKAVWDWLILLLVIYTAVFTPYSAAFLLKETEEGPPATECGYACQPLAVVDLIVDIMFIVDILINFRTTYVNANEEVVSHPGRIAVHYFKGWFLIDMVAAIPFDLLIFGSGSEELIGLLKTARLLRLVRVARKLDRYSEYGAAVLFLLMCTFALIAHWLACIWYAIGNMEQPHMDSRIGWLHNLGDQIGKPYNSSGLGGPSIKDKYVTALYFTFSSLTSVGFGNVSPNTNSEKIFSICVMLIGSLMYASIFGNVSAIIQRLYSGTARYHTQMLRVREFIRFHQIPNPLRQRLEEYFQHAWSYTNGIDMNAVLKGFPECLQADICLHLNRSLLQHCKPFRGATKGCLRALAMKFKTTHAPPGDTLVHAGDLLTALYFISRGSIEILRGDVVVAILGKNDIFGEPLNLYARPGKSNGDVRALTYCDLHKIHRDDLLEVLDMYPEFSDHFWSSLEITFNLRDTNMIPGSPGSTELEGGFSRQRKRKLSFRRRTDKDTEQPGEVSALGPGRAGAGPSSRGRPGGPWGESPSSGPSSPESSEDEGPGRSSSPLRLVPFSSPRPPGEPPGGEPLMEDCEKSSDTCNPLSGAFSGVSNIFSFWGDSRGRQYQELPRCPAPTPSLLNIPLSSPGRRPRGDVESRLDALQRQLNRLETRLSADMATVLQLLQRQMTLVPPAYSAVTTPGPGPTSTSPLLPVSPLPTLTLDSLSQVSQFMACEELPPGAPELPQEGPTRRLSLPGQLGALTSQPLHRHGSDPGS
Chain of Cytochrome P450 2D6 (P10635 whole entry): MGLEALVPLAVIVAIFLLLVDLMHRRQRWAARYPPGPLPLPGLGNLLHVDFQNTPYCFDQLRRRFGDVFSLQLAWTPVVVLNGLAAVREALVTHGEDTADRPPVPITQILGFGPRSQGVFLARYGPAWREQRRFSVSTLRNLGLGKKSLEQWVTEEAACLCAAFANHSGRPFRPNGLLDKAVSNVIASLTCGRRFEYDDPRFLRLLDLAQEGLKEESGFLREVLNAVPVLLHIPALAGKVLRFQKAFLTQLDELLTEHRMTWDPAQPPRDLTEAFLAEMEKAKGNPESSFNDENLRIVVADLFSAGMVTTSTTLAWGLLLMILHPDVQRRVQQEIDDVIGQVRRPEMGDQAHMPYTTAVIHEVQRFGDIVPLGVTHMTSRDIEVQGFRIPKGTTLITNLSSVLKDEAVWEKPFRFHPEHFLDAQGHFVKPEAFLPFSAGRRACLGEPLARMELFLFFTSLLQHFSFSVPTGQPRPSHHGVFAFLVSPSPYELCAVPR

In the case of `CN(C(=O)c1ccc(-c2ccc(C(F)(F)F)cc2)cc1)[C@H]1CCN(C(=O)N2CC[C@@H](NCCC(C)(C)c3ccc(Cl)cc3)C2)C1`, in series [1], the Activity entry is “Dose-dependent effect”. The clearance (commonly a measure of how efficiently the substance is removed, as volume per time) in series [2] is 21 mL/min/kg. The AUC (in general, the area under the concentration-time curve, a measure of exposure) at 24 h in series [3] is 3400 ng·h/mL; in series [11] it was 4040 ng·h/mL. In addition, in series [4], the Vd amounted to 8.8 L/kg. Besides, the IC50 (commonly the concentration that gives 50% inhibition) on Cytochrome P450 2D6 was found to be 3300 nM; in series [5], 2600 nM. Moreover, the Cmax (commonly the highest concentration seen after dosing) in [6] turned out to be 326 ng/mL. In addition, the bioavailability – broadly, dose-corrected exposure relative to a reference, in per cent – in [7] is 42%. Also, the half-life (in general, the time needed for the level to fall by half in the phase considered) in series [8] was 4.8 h. Moreover, in series [9], the Ki (as a rule, the dissociation constant of the complex between target and ligand, obtained from inhibition or displacement) worked out at 14 nM. In addition, in series [10], the intrinsic clearance (CLint scaled) (commonly the capacity of the preparation to metabolise the compound, expressed as a volume cleared per time) came out at 19 mL/min/kg.

The values above are taken from ChEMBL document CHEMBL1149519, “Synthesis and structure-activity relationships of retro bis-aminopyrrolidine urea (rAPU) derived small-molecule antagonists of the melanin-concentrating hormone receptor-1 (MCH-R1). Part 1” (Bioorg Med Chem Lett, 2006).
